The values that follow come from PubChem BioAssay AID1217 (Sanford-Burnham Center for Chemical Genomics, 2008).

Hit rate of the full screen: of about 190,000 compounds, about 1,300 (0.68%) were called active. What follows is part of a selection rich in actives, with near analogues and random picks from the rest. Values without a mark were called inactive.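 How the source made its calls: active means primary screen inhibition at 20 µM above a set limit (cut at about 50% in these data); inactive means the rest.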

By inhibition is commonly meant the relative decrease from the control value, in per cent.

This test deals with diaphorase (Clostridium kluyveri). Nature of the test: compounds blocking diaphorase resazurin reduction – biochemical, uHTS, resorufin fluorescence, counter-screen for diaphorase-coupled primary assays, primary screen (AID 1217).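 Further: plate controls were DMSO with full reaction for no effect and wells lacking NADH for full effect.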 Particulars: diaphorase resazurin-to-resorufin fluorescence, NADH, 16 min; at 20 µM; hits give high values; bacterial (C. kluyveri) enzyme, not human. In a few lines:
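System: Diaphorase enzyme from Clostridium kluyveri | Amount: Enzyme working solution with 0.14 U/mL diaphorase | Benchmarks: No-NADH positive control and DMSO neutral control | Signal: Fluorescence of resorufin formed from resazurin, Ex 544/Em 590 nm | Schedule: 16-min room-temperature incubation before reading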
Take `CC(=O)Nc1ccc(OCC(=O)NCc2ccc(C)cc2)cc1`: the inhibition was 11.1%.
For `O=C(O)/C=C/c1cn(Cc2ccccc2)nc1-c1cccs1`, the inhibition was 9.8%.
Regarding `Cn1c(-c2ccco2)nc2cc3ccccc3cc21`, the inhibition was 18.4%.
The value for `N#CC1(NC(=O)COc2ccc3oc4ccccc4c3c2)CCCCC1` was -0.7%; that for `COc1ccc(N(C)S(=O)(=O)c2cccc3nsnc23)cc1` was 3.7%; that for `Cc1cc(C)c(C#N)c(SCc2[nH]nc3c2C(c2ccccc2)C(C#N)=C(N)O3)n1` (centres undefined) was 53% (active).
The value for `O=C(CCN1C(=O)c2ccccc2C1=O)NCCCn1ccnc1` was -0.3%.
As for `C/C(=N\Nc1ccc([N+](=O)[O-])cc1)c1ccc(-n2nncc2C(C)(C)C)cc1`, the figure is 5%; as for `CCn1c(=O)cc(O)c2ccccc21`, 8.6%.
For `COC(=O)C[n+]1cccc2ccccc21`, the inhibition is 2.1%.
`Cc1c(CN2CCCC(C(=O)c3cccc(Cl)c3)C2)c(=O)n(-c2ccccc2)n1C` (centres undefined): the inhibition was 15.1%.
For `O=C(Oc1ccccc1)c1ccc2nccnc2c1`, the inhibition is 6.5%.
Regarding `CC1=C/C(=N\OS(=O)(=O)c2ccccc2)C=CC1=O`, the inhibition was 71.4% (active).
The value for `COc1ccc(CNC(=O)CN(Cc2ccc(Cl)cc2)S(C)(=O)=O)cc1` was 12.3%; that for `Cc1cc(C)nc(-n2nc(C)cc2NC(=O)c2ccc(F)cc2F)n1` was 3.4%; that for `c1coc(-c2nc3nc4ccccc4n3nc2-c2ccco2)c1` was 57.8% (active).
As for `COc1cccc(OC)c1C(=O)NC(=S)Nc1ccc(N2CCOCC2)c(Cl)c1`, the figure is 27.9%; as for `CC1CCC2(CC1)NC(=O)N(Cc1nnc(-c3cccs3)o1)C2=O` (centres undefined), 8.2%; as for `CC(/C=N/NC(=O)c1ccncc1)=C\c1ccco1`, 5.5%.
`COc1cccc(CC2(CO)CCCN(Cc3nc(-c4cccs4)oc3C)C2)c1` (centres undefined): the inhibition is 17.2%.
Consider `COc1ccc(-c2cc(C3CCN(c4ncccc4[N+](=O)[O-])CC3)[nH]n2)cc1`, for which the inhibition was 52.2% (active).
The value for `COc1ccc(C(=O)N/N=c2\oc3ccccc3cc2C(N)=O)cc1` was 75.5% (active).
As for `O=C(C1CCN(S(=O)(=O)c2ccc(Br)s2)CC1)N1CCN(C2CCCCC2)CC1`, the inhibition was 18.2%.
The value for `COC(=O)c1ccc(/C=N\n2c(C)nnc2C)cc1` was -6.4%.
As for `c1ccc(C2=Nc3cccc4cccc(c34)N2)cc1`, the figure is 27%.
In the case of `COc1cccc(NC(=S)N(Cc2ccc(C)cc2)Cc2ccccn2)c1`, the inhibition was 3.1%.
The value for `CCc1ccc(C2C(C#N)=C(N)Oc3n[nH]c(CC(=O)OC)c32)cc1` (centres undefined) was 4%.
Take `CCOc1ccc2[nH]c(=O)c(C(c3nnnn3CCOC)N3CCOCC3)cc2c1` (centres undefined): the inhibition was 5.8%.
Regarding `COc1cccc(C(=O)Oc2cc(C)[nH]c(=O)c2[N+](=O)[O-])c1`, the inhibition was 15.4%.
The value for `FC(F)(F)c1cccc(N/N=C/c2ccccc2)c1` was 23.2%.
`O=c1[nH]c2ccccc2n2c(-c3ccccc3)nnc12`: the inhibition was 66.5% (active).
The value for `CCn1cc(C(=O)N2CCN(Cc3ccc4c(c3)OCO4)CC2)c2cc(OC)c(OC)cc2c1=O` was 10.4%.
As to `O=C(NCc1ccccn1)c1ccc2nc(-c3ccco3)c(-c3ccco3)nc2c1`, the inhibition was 51% (active).
`COc1ccc(-c2csc(Nc3ccc(O)cc3)n2)cc1`: the inhibition is -2.2%.
Regarding `CCn1cc(C(=O)NCC2COc3ccccc3O2)c2cc(OC)c(OC)cc2c1=O` (centres undefined), the inhibition was 7.1%.
Regarding `Cc1cc(C)c2c(-n3cccc3)c(NC(=O)OCc3ccccc3)sc2n1`, the inhibition is 18.4%.
Turning to `CCOc1ccc(-c2n[nH]c(=S)n2/N=C/c2cc3c(cc2[N+](=O)[O-])OCO3)cc1`, the inhibition was 41.6%.
The value for `Cc1cccc(NC(=O)Nc2ccc3c(c2)OCO3)n1` was 18.3%.
On to `CC(=O)c1ccc(N2CCN(CC(=O)Nc3ccccc3N3CCOCC3)CC2)cc1`, for which the inhibition is 4%.
The value for `COc1ccc(C(=O)NC(=S)NNC(=O)c2c(-c3ccccc3)noc2C)cc1` was 38.4%; that for `COc1cc(/C=N/n2c(C)n[nH]c2=S)ccc1OCc1ccccc1` was 32%; that for `Cn1c(SCC(=O)N2CCCc3ccccc32)nc2ccccc2c1=O` was 5.1%.
As for `Cc1cc(Oc2ccccc2)nc(N2CCOCC2)n1`, the inhibition was 8.4%.
As to `COC(=O)C1=C(C)NC(=O)CC1c1ccccc1OC` (centres undefined), the inhibition is 6.8%.
Consider `COc1ccc(NC(=O)Nc2ccc3nsnc3c2)cc1`, for which the inhibition is 15.1%.
With `O=C(OCC1O[C@@H](OC(=O)c2cc(O)c(O)c(O)c2)[C@@H](OC(=O)c2cc(O)c(O)c(O)c2)[C@@H](OC(=O)c2cc(O)c(O)c(O)c2)[C@@H]1OC(=O)c1cc(O)c(O)c(O)c1)c1cc(O)c(O)c(O)c1` (some centres undefined), the inhibition was 71.3% (active).
As for `Brc1cc(/C=N/n2cnnc2)oc1Br`, the figure is -5.6%; as for `CN(C)NC(=O)C(NC(=O)c1ccc(N)cc1)C12CC3CC(CC(C3)C1)C2` (centres undefined), 4.7%; as for `CC(=O)Nc1ccc(NC(=O)c2sc3nc4c(c(-c5ccc(C)cc5)c3c2N)CCC4)cc1`, 51.1% (active).
As for `C#Cc1ccc([C@@H]2C=C(C(=O)O)O[C@H](OCCCCO)C2)cc1`, the figure is 15%; as for `CCNCc1cc2cc(C)ccc2[nH]c1=O`, 20%; as for `Cc1ccc(NC(=O)c2sccc2C)cc1[N+](=O)[O-]`, 12.8%.
The value for `COCCN(CCOC)S(=O)(=O)c1ccc(/C(O)=C(\C#N)c2nc3ccccc3[nH]2)cc1` was 5.6%; that for `Cn1c2ccccc2c(=O)c2c(O)cccc21` was -1%.
As to `CC(=O)n1cc([C@H]2C=C(C(=O)N3CCOCC3)O[C@@H](OCc3ccc(CO)cc3)C2)c2ccccc21`, the inhibition was -0.6%.
As for `C/C(=C\c1ccco1)C1Nc2cccc3cccc(c23)N1`, the figure is 69.5% (active); as for `N#CC1=C(N)Oc2[nH]c(=S)[nH]c(=O)c2C12C(=O)Nc1ccccc12` (centres undefined), 25.5%.
As to `O=C(OCc1cc(Cl)ccc1OC(F)F)c1cccnc1`, the inhibition was 10.6%.
As for `Cc1nc2sc(C(=O)c3ccccc3)c(N)c2c2c1CCCC2`, the inhibition is 28.7%.
As for `COc1cccc(CN(C)CC(=O)Nc2ccccc2C(=O)Nc2ccccc2)c1`, the figure is 26.6%; as for `O=C(CSc1nc2ccccc2[nH]1)Nc1nc(-c2ccccc2)c(-c2ccccc2)o1`, 12.3%.
On to `Cc1cc(-c2csc(N)n2)c(C)n1-c1ccccc1`, for which the inhibition was 19.9%.
The value for `CC(C)(C)NC(=O)COc1ccc(CNc2ccc3[nH]c(=O)[nH]c3c2)cc1` was 54.2% (active).
Take `COc1ccc(CCn2c(=N)c(C(=O)NCc3ccco3)cc3c(=O)n4cccc(C)c4nc32)cc1`: the inhibition was 8.1%.
The value for `Brc1ccc(CSc2ccc(-c3ccco3)nn2)cc1` was 6.5%.
As for `Cc1ccnc(N2CCC(C(=O)NC3CCCCCC3)CC2)n1`, the figure is 0.8%.
As for `Cc1cccc(NC(=O)c2sc3nc4c(c(-c5ccco5)c3c2N)CCC4)c1`, the figure is 61.2% (active); as for `CC(=O)c1c(-c2ccccc2)c2ccccc2[nH]c1=O`, 17.9%.
For the molecule `Cc1c(Cl)cccc1NC(=O)CSc1ccc(-c2cccnc2)nn1`, the inhibition is -1.3%.
In the case of `Cc1nn(C)cc1C(=O)Nc1ccccc1Br`, the inhibition is 13.9%.
As to `CN1CCN(/N=C/c2ccc(-c3ccc([N+](=O)[O-])cc3)o2)CC1`, the inhibition is -3.7%.
The value for `COc1ccc(OC)c(Nc2nc(-c3ccc(O)c(O)c3)cs2)c1` was 57.4% (active); that for `Cc1ccc(NC(=O)CSc2nnc(CNC(=O)c3ccccc3F)o2)cc1` was -12.4%; that for `COc1cccc(-c2ccc(C#N)c(SCC(=O)NCCc3ccc(Cl)cc3)n2)c1` was 7%.
Regarding `O=C(COC(=O)c1ccccc1SCC(=O)NC1CCCCC1)NC1CCCCC1`, the inhibition was 3.2%.
`CCc1ccc(NC(=O)Cn2nc(C)c([N+](=O)[O-])c2C)cc1`: the inhibition was 12.1%.
The value for `c1cnn(-c2cc(N3CCOCC3)ncn2)c1` was 15.6%.
As for `CCN(CC)CCN(C(=O)c1cccc([N+](=O)[O-])c1)c1nc2ccc(OC)cc2s1`, the figure is 9.6%.
The value for `Cc1ccc(SCC(=O)c2sc(-c3ccccc3)nc2C)cc1` was 20.1%; that for `O=C(Nc1ccccc1-c1ccccc1)c1cccs1` was 7.8%; that for `Cc1cc(=O)[nH]c(=S)[nH]1` was 5.9%.
For the molecule `NC(=O)Cc1ccc2sc(-c3ccccc3)nc2c1`, the inhibition was 12.5%.
As for `COc1ccc(OC)c(C(c2nnnn2C(C)(C)C)N2CCc3ccccc3C2)c1` (centres undefined), the figure is 29.8%; as for `O=[N+]([O-])c1c(NCCO)cc(Sc2nc3ccccc3s2)c2nonc12`, 58% (active); as for `CC(C)CC(=O)NC(=S)NNC(=O)c1cccc([N+](=O)[O-])c1`, 58.7% (active).
Regarding `OC(C#CCN1CCOCC1)(c1ccccc1)C1CCCCC1` (centres undefined), the inhibition is -10.7%.
For `O=C(OCC(=O)N1CCOCC1)c1ccc(N2CCOCC2)c([N+](=O)[O-])c1`, the inhibition was 3.6%.
As to `O=C(Cc1cccs1)Nc1nnc(SCc2ccc(F)cc2)s1`, the inhibition was 11.1%.
Consider `c1ccc(-c2nnc3n2NC(c2ccc4c(c2)OCO4)S3)cc1` (centres undefined), for which the inhibition was 50% (active).
As for `COc1cccc(-n2cc(C(=O)O)c3ccccc3c2=O)c1`, the figure is 6.7%; as for `O=C(CSc1ccc2nnc(-c3ccccc3)n2n1)N1CCCc2ccccc21`, 56.2% (active).
The value for `COc1ccc(Nc2nc(N)nc(CSC(=S)N3CCC(C)CC3)n2)cc1` was 28.1%; that for `OCCC1CN(Cc2cccn2-c2nccs2)CCN1CCc1ccccc1` (centres undefined) was 18.5%.
Turning to `CC1=CC(C)(C)N(C(=O)CSc2nnc(-c3ccccc3)o2)c2ccc(C)cc21`, the inhibition was 6.9%.
With `CC(C)(C)N(CC#CCC(O)(c1ccccc1)C1CCCC1)CCO` (centres undefined), the inhibition is 57.2% (active).
For the molecule `CC(=O)NC(Cc1ccccc1)C(=O)NC1CCN(c2ncccc2[N+](=O)[O-])CC1` (centres undefined), the inhibition is 15.7%.
The value for `O=C(Nc1cc(N2CCOCC2)ncn1)NC1(C(F)(F)F)Oc2ccc(Cl)cc2O1` (centres undefined) was 62.6% (active); that for `COC(=O)c1ccc(OCC(=O)NC(C)(C)C)cc1` was -15.5%; that for `Cc1ccc(NC(=O)CSc2nnc(COc3ccccc3C)o2)cc1` was 55.6% (active).
